Compounds with a hit are over-represented: about 3.7% of the library has one in this group of screens.
KCNK3 block: human KCNK3 channel inhibition, primary screen; CHO-KCNK3 thallium flux, FluxOR fluorescence; active compounds read low; B-score at 10 µM; 340,000 compounds, 0.84% hits; AID 602410;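 active = B-score under library mean minus 4 SD, starting fluorescence ratio at most library mean plus 5 SD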;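 note: more negative B-score means stronger inhibition of thallium flux through KCNK3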
Target sequence (O14649 whole entry, looked up): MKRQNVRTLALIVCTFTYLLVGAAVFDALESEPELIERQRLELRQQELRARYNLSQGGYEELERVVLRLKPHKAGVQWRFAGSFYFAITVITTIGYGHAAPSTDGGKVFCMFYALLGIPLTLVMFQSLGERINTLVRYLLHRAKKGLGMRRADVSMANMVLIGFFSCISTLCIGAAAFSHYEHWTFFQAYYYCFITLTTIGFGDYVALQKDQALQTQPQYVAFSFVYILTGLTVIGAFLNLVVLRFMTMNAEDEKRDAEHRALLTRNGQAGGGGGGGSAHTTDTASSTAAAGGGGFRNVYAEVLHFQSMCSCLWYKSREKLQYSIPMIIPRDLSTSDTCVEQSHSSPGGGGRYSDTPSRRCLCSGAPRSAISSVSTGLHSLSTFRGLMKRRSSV
Kir21 inh: inhibitors of mouse Kir2.1 inward-rectifier potassium channel; HEK293-Kir2.1, FluxOR thallium flux fluorescence; active compounds read low; B-score at 10 µM; 310,000 compounds, 0.85% hits;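 active = fluorescence ratio B-score at or below minus 3 SD of library scores, with starting-brightness B-score within 2 SD, cut at about -4.2 in these data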;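 note: channel flux triggered by added potassium and thallium sulfate stimulus; B-score of peak minus minimum fluorescence over baseline after thallium stimulus; more negative B-score means stronger Kir2.1 block with less thallium influx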
Target sequence (P35561 whole entry, looked up): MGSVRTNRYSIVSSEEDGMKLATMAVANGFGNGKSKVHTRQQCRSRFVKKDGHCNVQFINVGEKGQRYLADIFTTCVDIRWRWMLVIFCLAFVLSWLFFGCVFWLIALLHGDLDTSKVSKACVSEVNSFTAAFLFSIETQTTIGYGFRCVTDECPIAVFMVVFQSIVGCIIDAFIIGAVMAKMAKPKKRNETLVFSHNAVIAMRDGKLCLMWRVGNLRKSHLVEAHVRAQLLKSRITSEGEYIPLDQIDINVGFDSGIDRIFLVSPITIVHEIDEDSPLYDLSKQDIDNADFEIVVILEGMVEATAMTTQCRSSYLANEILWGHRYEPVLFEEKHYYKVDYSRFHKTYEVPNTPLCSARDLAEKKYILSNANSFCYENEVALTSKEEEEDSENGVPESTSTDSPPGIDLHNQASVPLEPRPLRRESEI
hERG rescue: compounds protecting human hERG from proarrhythmic drug block. CHO-hERG, FluxOR thallium flux, dofetilide IC70 present. 310,000 compounds, 0.51% hits. Q12809. AID 1511. activation (rescue from dofetilide block), less the hit threshold, % at 10 µM;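 active = activation above the mean of controls blocked by dofetilide plus 5 SD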;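 note: thallium influx through hERG after potassium depolarization seen as dye fluorescence rise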
KCNQ1 act: potentiators or activators of human KCNQ1 potassium channel. CHO-K1 KCNQ1, thallium flux FluxOR fluorescence; active compounds read high. B-score at 10 µM. 310,000 compounds, 0.35% hits. AID 2648;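 active = fluorescence ratio B-score, a plate-corrected score, at least three library SD, with initial intensity B-score within 5 SD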
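Assay system: CHO-K1 cells stably expressing KCNQ1. Medium: assay buffer for compound exposure, DMSO matched across wells. Timing: 37 °C overnight plating, 90-min dark dye load, 20-min compound pretreatment. Signal: kinetic FluxOR fluorescence, 10 s baseline plus 110 s post-stimulus.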
KCNQ1 block: human KCNQ1 channel inhibition; P51787; CHO-K1 KCNQ1, FluxOR thallium flux fluorescence; active compounds read high; B-score at 10 µM; 310,000 compounds, 1.3% hits; AID 2642;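 active = compounds whose thallium flux B-score, printed positive for inhibition, exceeds three library SD while starting fluorescence stays within three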;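 note: channel opened by potassium depolarization with thallium stimulus after 20 min compound exposure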
KCNK9 inh-1: blocks the human KCNK9 two-pore domain potassium channel | B-score at 10 µM | 310,000 compounds, 1.2% hits | Q9NPC2 | HEK293 KCNK9, FluxOR thallium flux fluorescence; active compounds read low;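 active = ratio B-score over 3 SD below the library mean, with starting fluorescence within 5 SD of its mean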;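 note: negative B-score means less thallium flux so channel inhibition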
hERG ctr: hERG (human) inhibition as Kir2.1 counter-screen; inhibition, % at 10 µM; 320 compounds, 20% hits; shares compounds with Kir21 inh; hERG-expressing cells, thallium flux; AID 2236;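 note: host cells are CHO cells stably expressing hERG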
KCNK9 inh-2: selectivity of Kir2.1 inhibitors: effect on human KCNK9; shares compounds with Kir21 inh; KCNK9-expressing cells, ion flux inhibition; inhibition, % at 10 µM; 320 compounds, 5% hits; AID 2329
Kir2-1 patch inh: blocks mouse Kir2.1 current in automated electrophysiology; shares compounds with Kir21 inh; Kir2.1 cells, automated patch-clamp current inhibition; inhibition, % at 25 µM; 320 compounds, 71% hits
KCNQ1 block val: reconfirmed blocker of the human KCNQ1 potassium channel; AID 588353; 1,600 compounds, 93% hits; inhibition, % at 10 µM; KCNQ1 cell line, FluxOR thallium flux fluorescence; shares compounds with KCNQ1 block;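 active = primary screen active, with duplicate mean exceeding buffer control mean plus 3 SD of buffer wells, cut at about 28% in these data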;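 note: 0% = buffer control ratio and 100% = XE991 inhibitor control ratio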
CHO Tl flux: counter-screen for KCNQ1 inhibitors: effect in parental CHO cells. shares compounds with KCNQ1 block. parental CHO-K1, FluxOR thallium flux fluorescence ratio; active compounds read low; zero means no signal rise above baseline. fluorescence ratio (Tl flux) at 10 µM. 1,600 compounds, 21% hits. AID 588366;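 active = mean of duplicate thallium-flux fluorescence ratios in parental host cells more than 5 SD below the buffer control mean, cut at about 0.38 in these data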;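 note: ratio is peak minus minimum fluorescence divided by baseline fluorescence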
KCNQ1 APC inh: confirmation of human KCNQ1 potassium channel inhibitors by electrophysiology | calls only at 10 µM | KCNQ1-CHO cells, automated patch clamp current | 490 compounds, 20% hits | shares compounds with KCNQ1 block;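 active = KCNQ1 current drop exceeding 3 SD of negative control wells, seen in both duplicate runs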;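 note: steady state current during a 2 s step from -80 to +40 mV; negative values mean current inhibition and positive values mean potentiation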
KCNQ2 inh: KCNQ1 inhibitor that also blocks rat KCNQ2 channel | KCNQ2 cells, FluxOR thallium flux fluorescence | shares compounds with KCNQ1 block | 1,600 compounds, 71% hits | inhibition, % at 10 µM;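 active = mean percent inhibition of the KCNQ2 thallium signal more than 5 SD above the buffer-only control wells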;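 note: KCNQ2 expressed in CHO cells; 0% = buffer control wells and 100% = XE-991 inhibitor control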
KCNQ1-KCNE1 inh: KCNQ1 inhibitor that also blocks human KCNQ1/KCNE1 channel; 1,600 compounds, 77% hits; shares compounds with KCNQ1 block; inhibition, % at 10 µM; KCNQ1/KCNE1 cells, FluxOR thallium flux fluorescence;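 active = mean percent inhibition of duplicate wells above the buffer-only control mean plus 3 SD of those controls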;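 note: 0% = buffer only wells and 100% = XE-991 inhibitor control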
KCNK9 block conf: confirmation of human KCNK9 potassium channel inhibitors. shares compounds with KCNK9 inh-1. HEK293 KCNK9 cells, FluxOR thallium flux fluorescence. inhibition, % at 10 µM. 4,900 compounds, 43% hits;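 active = thallium signal inhibited by more than 5 SD of the compound-free buffer control wells, on both duplicate plates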;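 note: 0% = assay buffer control wells without compound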
Kir21 sel: tests whether KCNK9 modulators also affect mouse Kir2.1; Kir2.1 cells, FluxOR thallium flux fluorescence; 4,900 compounds, 4% hits; shares compounds with KCNK9 inh-1; inhibition, % at 10 µM;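 active = thallium signal drop more than 5 SD beyond the mean of the no-compound control wells, seen in both duplicate plates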;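 note: signal is fluorescence rise after thallium addition divided by baseline fluorescence; plate controls were assay buffer only for no effect and full block by chlorpromazine control for full effect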
KCNK9 uninduced: non-induced cell nonspecific activity of KCNK9 modulators | shares compounds with KCNK9 inh-1 | non-induced KCNK9-HEK293, FluxOR thallium flux | inhibition, % at 10 µM | 4,900 compounds, 40% hits | AID 492997;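 active = thallium signal drop beyond 5 SD of the untreated control mean, on both duplicate plates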;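 note: plate controls were buffer only IC0 wells for no effect and SID17386958 at its maximal inhibitory level for full effect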
KCNK3 confirm: confirmation of human KCNK3 two-pore domain potassium channel inhibitors. shares compounds with KCNK3 block. CHO-KCNK3 thallium flux, FluxOR fluorescence; 0% buffer, 100% carvedilol maximal block. ratio percent of control, % at 10 µM. 2,400 compounds, 99% hits;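 active = ratio percent of control, averaged over triplicates, above buffer control mean plus 5 SD, cut at about 64% in these data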;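 note: ratio is the fluorescence rise from min to max over baseline after thallium stimulus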
KCNK3 uninduced: KCNK3 inhibitor counter-screen hit in non-induced cells; shares compounds with KCNK3 block; non-induced KCNK3 parental cells, FluxOR thallium flux; active compounds read low; thallium flux ratio (lower = more inhibition) at 10 µM; 2,400 compounds, 40% hits; AID 651747;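 active = thallium flux ratio, averaged over three wells, more than 5 SD below the buffer control mean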;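 note: host cells are CHO cells without KCNK3 induction; ratio is peak minus trough fluorescence over baseline then normalized to buffer controls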
An asterisk follows results filed as active; i = inactive; · = no result given; + = active, no number. Unless noted, the rule behind the calls is not given here.

SMILES | KCNK3 block | Kir21 inh | hERG rescue | KCNQ1 act | KCNQ1 block | KCNK9 inh-1 | KCNQ1 block val | CHO Tl flux | KCNQ1 APC inh | KCNQ2 inh | KCNQ1-KCNE1 inh | others
O=C(CN1CCCC1)N/N=C/c1c(O)ccc2ccccc12 | i | 0.2 | -12 | i | i | i | · | · | · | · | ·
O=C1c2cccc(OCc3ccc(F)cc3)c2CCN1Cc1ccc(F)cc1 | i | 1.4 | -17 | i | 6* | -15* | 126* | 0.41 | i | 115%* | 148%* | KCNK9 block conf=66%*;Kir21 sel=i;KCNK9 uninduced=i
O=C1CCCc2nc(N3CCN(C(c4ccccc4)c4ccccc4)CC3)ncc21 | -8.8* | -0.24 | -10 | i | 8* | i | 96* | 0.45 | i | 108%* | 165%* | KCNK3 confirm=119*;KCNK3 uninduced=0.14*
CCNC(=O)C(=O)Nc1ccc2c(c1)N(S(=O)(=O)c1cccs1)CCC2 | i | 0.52 | -15 | i | i | i | · | · | · | · | ·
Cc1ccc(-c2nc3ccccn3c2NCc2ccc3c(c2)OCO3)cc1 | -9.9* | -7.1* | -44 | i | 10* | -17* | 118* | 0.39 | i | 113%* | 188%* | hERG ctr=63%*;KCNK9 inh-2=56%*;Kir2-1 patch inh=i;KCNK9 block conf=52%*;Kir21 sel=i;KCNK9 uninduced=i;KCNK3 confirm=143*;KCNK3 uninduced=i
Clc1ccc(C[n+]2cc(-c3ccccc3)n3c2CCCCC3)c(Cl)c1 | i | -1.2 | -21 | i | i | i | · | · | · | · | ·
CCC(CC)NC(=O)Nc1ccc(F)c(Cl)c1 | i | -0.4 | -12 | i | 9* | -8.6* | 44* | 0.55 | · | i | 62%* | KCNK9 block conf=44%*;Kir21 sel=i;KCNK9 uninduced=i
Cc1cccc(N2CCN(C(=O)c3ccc4ccccc4c3)CC2C)c1 (centres undefined) | i | · | · | · | · | · | · | · | · | · | ·
O=C(Oc1cccc(Nc2ncnc3ccccc23)c1)c1ccccc1Cl | -9.6* | 1.6 | -23 | i | 12* | -9* | 140* | 0.31* | · | 131%* | + | KCNK9 block conf=52%*;Kir21 sel=42%*;KCNK9 uninduced=44%*;KCNK3 confirm=139*;KCNK3 uninduced=i
O=C(c1ccccc1)C1CC=CCC1C(=O)c1ccccc1 (centres undefined) | i | · | · | · | · | · | · | · | · | · | ·
Clc1ccc(/C=C/c2nc3ccccc3[nH]2)c(Cl)c1 | -11* | 0.03 | -17 | i | 14* | i | 112* | 0.32* | · | 107%* | 76%* | KCNK3 confirm=115*;KCNK3 uninduced=0.1*
COC(=O)c1c(NC(=O)Cc2ccccc2)sc2c1C(C(=O)OC)CC2 (centres undefined) | i | -1.5 | -22 | i | i | i | · | · | · | · | · | KCNK9 block conf=i;Kir21 sel=i;KCNK9 uninduced=i
CCCCNC(=S)N1CCn2cccc2C1c1ccc(F)cc1 (centres undefined) | -9.7* | 0.33 | -23 | i | 6* | -14* | 92* | 0.42 | i | 81%* | 70%* | KCNK9 block conf=56%*;Kir21 sel=i;KCNK9 uninduced=41%*;KCNK3 confirm=134*;KCNK3 uninduced=0.15*
O=[N+]([O-])c1cccc(-c2csc(Nc3ccccc3)n2)c1 | -14* | 2.8 | -33 | i | i | i | · | · | · | · | · | hERG ctr=i;KCNK9 inh-2=i;Kir2-1 patch inh=i;KCNK3 confirm=124*;KCNK3 uninduced=0.14*
CCN(CCO)c1nc(NCc2ccccc2)c2cnn(C)c2n1 | i | 0.04 | -6 | i | i | i | · | · | · | · | ·
Oc1ccccc1-c1nc(NC2CCCC2)c2ccccc2n1 | i | 1.2 | -8 | i | i | i | · | · | · | · | ·
CCC(C(=O)Nc1cccc(C(F)(F)F)c1)c1ccccc1 (centres undefined) | -9.4* | 0.18 | -12 | i | 11* | -10* | 104* | 0.4 | + | 72%* | 116%* | KCNK9 block conf=64%*;Kir21 sel=i;KCNK9 uninduced=44%*;KCNK3 confirm=128*;KCNK3 uninduced=0.13*
O=C(NCc1cccc(Cl)c1)c1cc(COc2ccc3ncccc3c2)on1 | -13* | -0.11 | -12 | i | 13* | i | 93* | 0.33* | · | 100%* | + | KCNK3 confirm=126*;KCNK3 uninduced=i
COc1ccc(C(=O)COc2cccc(NC(=O)c3ccco3)c2)cc1 | i | 0.76 | -15 | i | i | i | · | · | · | · | ·
Cc1nc2ccccc2c2c1CC(C(C)(Cl)Br)O2 (centres undefined) | -9.6* | -0.94 | -26 | i | 6* | i | 106* | 0.48 | + | 80%* | i | KCNK3 confirm=127*;KCNK3 uninduced=i
Cc1c(C(C)C[C@H](C)O)oc(=O)c2c1Oc1c(C)c(C(C)C[C@H](C)O)oc(=O)c1C2 (some centres undefined) | i | · | · | · | · | · | · | · | · | · | ·
O=C(Nc1ccccc1)Nc1ccc(Cl)c(S(=O)(=O)N2CCOCC2)c1 | i | -0.06 | -20 | i | 11* | i | 0 | 0.56 | · | i | i
C=CCc1ccc(OCC(O)CN2CCc3ccccc3C2)c(OC)c1 (centres undefined) | -9* | -5.8* | -11 | i | i | i | · | · | · | · | · | hERG ctr=56%*;KCNK9 inh-2=i;Kir2-1 patch inh=25%*;KCNK3 confirm=103*;KCNK3 uninduced=0.14*
CC(NC(=O)C1CCC(CNS(=O)(=O)c2ccccc2)CC1)c1ccc2c(c1)OCCO2 (centres undefined) | · | 0.17 | -15 | i | i | i | · | · | · | · | ·
